Measured values pooled from the literature.
Protocols differ between the studies behind these lines.
Target: STE20/SPS1-related proline-alanine-rich protein kinase (STK39, Homo sapiens, UniProt Q9UEW8)

| SMILES | effect on | mode | method | tested at | endpoint | result |
| --- | --- | --- | --- | --- | --- | --- |
| Cn1cncc1[C@](O)(COc1ccc(C#N)cc1-c1ccc(OC(F)(F)F)cc1)c1ccc(C#N)cc1 | cell-free assay | – | competition with immobilised ligand | 1 µM | remaining binding | 50% |
| COc1ncccc1-c1cnn2ccc(N3CCN(C(=O)OC(C)C)CC3)nc12 | binding | – | competition with immobilised ligand | 1 µM | remaining binding | 88% |
| Cc1nn(C)cc1-c1nc2c(N3CCN(Cc4ccc(Cl)cc4)CC3)c(Cl)cnc2[nH]1 | binding | – | competition with immobilised ligand | 1 µM | remaining binding | 100% |
| N#CC1(c2ccccn2)CCN(Cc2cc(C(=O)O)c(=O)n3ccccc23)CC1 | cell-free assay | – | competition with immobilised ligand | 1 µM | remaining binding | 56% |
| CC(C)(C)c1cc(C=C(C#N)C#N)cc(Br)c1O | enzyme activity | inhibitor | – | 0.5 µM | remaining activity | 87.6% |
| COc1cc(Nc2ncc(F)c(Nc3ccc4c(n3)NC(=O)C(C)(C)O4)n2)cc(OC)c1OC | binding | – | – | 10 µM | inhibition | 65% |
| O=c1[nH]c2ccccc2n1C1CCN(Cc2ccc(-c3[nH]c4cc5ncnc5cc4nc3-c3ccccc3)cc2)CC1 | cell-free assay | – | – | 0.5 µM | remaining signal | 98.2% |
| Nc1ncc(-c2nc(N3CCOCC3)nc(N3CCOCC3)n2)c(C(F)F)n1 | binding | – | competition with immobilised ligand | 10 µM | remaining binding | 70% |
